IC50 and solubility data for one compound are collected here from ChEMBL document CHEMBL1156877, “Discovery of 6-benzyloxyquinolines as c-Met selective kinase inhibitors” (Bioorg Med Chem Lett, 2010).

For one series, the system named is A549. Briefly: Cytotoxicity against human A549 cells after 96 hrs by WST8 assay. As to conditions: A549, 96 h.
A further series concerns HCT-116. The experiment in a line: Cytotoxicity against human HCT116 cells after 96 hrs by WST8 assay. Particulars: HCT-116, 96 h. In general terms: Tetrazolium dyes change colour on reduction, which living cells bring about.
Series [1] concerns the target T1, Receptor-type tyrosine-protein kinase FLT3 (Homo sapiens, UniProt P36888).
T1 sequence (P36888 whole entry): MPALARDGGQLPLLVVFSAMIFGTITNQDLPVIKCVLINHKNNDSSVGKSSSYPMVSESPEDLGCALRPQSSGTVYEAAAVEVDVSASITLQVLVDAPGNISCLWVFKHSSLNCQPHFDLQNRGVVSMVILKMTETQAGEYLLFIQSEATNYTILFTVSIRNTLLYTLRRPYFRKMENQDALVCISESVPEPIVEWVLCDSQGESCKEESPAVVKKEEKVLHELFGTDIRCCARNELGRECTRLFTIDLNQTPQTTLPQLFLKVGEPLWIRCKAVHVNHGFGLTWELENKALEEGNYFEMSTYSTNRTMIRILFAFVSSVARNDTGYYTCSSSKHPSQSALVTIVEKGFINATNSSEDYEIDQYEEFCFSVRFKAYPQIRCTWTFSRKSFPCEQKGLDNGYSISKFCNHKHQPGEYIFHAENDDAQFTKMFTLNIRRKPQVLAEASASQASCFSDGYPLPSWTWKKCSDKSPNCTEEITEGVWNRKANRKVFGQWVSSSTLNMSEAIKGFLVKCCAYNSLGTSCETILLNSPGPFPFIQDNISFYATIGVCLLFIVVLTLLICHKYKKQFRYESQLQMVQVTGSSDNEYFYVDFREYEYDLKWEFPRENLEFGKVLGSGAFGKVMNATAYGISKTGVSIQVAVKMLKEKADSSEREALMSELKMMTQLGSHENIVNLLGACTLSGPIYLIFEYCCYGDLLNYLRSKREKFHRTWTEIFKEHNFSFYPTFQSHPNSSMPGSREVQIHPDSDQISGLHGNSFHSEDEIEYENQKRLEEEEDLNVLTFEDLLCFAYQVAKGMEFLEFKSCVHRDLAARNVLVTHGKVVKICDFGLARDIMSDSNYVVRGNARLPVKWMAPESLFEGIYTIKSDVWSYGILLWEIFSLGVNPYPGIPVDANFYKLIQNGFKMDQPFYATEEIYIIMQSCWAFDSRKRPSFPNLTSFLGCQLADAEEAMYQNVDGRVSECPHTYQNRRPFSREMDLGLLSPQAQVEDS
The experiment in a line: Inhibition of recombinant Flt3 by TR-FRET assay. An outline of the steps: (§1)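 Recombinant tyrosine kinase incubated with test compound and substrate peptide/ATP for 90 min at 30 °C; enzyme amount, ATP level, substrate and cation vary by kinase. Reaction stopped, then TR-FRET reagent with europium-labelled anti-phospho-substrate antibody added for 5 min at room temperature; substrate phosphorylation read as time-resolved fluorescence.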

In another series the test system is MKN-45. Briefly: Cytotoxicity against human MKN45 cells after 96 hrs by WST8 assay. Particulars: MKN-45, 96 h. It is filed as functional, cell-based. The procedure, abridged:
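Tumour cells exposed to a range of compound concentrations for 96 h; cytotoxicity read with WST-8 cell counting kit.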

Series [2] concerns the target Protein kinase C beta type (Homo sapiens, UniProt P05771). The experiment in a line: Inhibition of recombinant PKCbeta2 by IMAP assay. The procedure, abridged:
(§2)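 Recombinant enzyme mixed with test compound and substrate peptide/ATP solution, incubated 90 min at 30 °C; enzyme quantity, ATP, substrate and cation set per kinase. IMAP reagent then added for 5 min at room temperature, and peptide phosphorylation quantified by fluorescence polarization.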

The target of series [3] is Cyclin-dependent kinase 2 (Homo sapiens, UniProt P24941). Briefly: Inhibition of recombinant CDK2 by IMAP assay. The procedure, abridged:
as §2

For series [4], the target named is Tyrosine-protein kinase ABL1 (Homo sapiens, UniProt P00519). Briefly: Inhibition of recombinant Abl by TR-FRET assay. The procedure, abridged: as §1
Chain of Tyrosine-protein kinase ABL1 (P00519 whole entry): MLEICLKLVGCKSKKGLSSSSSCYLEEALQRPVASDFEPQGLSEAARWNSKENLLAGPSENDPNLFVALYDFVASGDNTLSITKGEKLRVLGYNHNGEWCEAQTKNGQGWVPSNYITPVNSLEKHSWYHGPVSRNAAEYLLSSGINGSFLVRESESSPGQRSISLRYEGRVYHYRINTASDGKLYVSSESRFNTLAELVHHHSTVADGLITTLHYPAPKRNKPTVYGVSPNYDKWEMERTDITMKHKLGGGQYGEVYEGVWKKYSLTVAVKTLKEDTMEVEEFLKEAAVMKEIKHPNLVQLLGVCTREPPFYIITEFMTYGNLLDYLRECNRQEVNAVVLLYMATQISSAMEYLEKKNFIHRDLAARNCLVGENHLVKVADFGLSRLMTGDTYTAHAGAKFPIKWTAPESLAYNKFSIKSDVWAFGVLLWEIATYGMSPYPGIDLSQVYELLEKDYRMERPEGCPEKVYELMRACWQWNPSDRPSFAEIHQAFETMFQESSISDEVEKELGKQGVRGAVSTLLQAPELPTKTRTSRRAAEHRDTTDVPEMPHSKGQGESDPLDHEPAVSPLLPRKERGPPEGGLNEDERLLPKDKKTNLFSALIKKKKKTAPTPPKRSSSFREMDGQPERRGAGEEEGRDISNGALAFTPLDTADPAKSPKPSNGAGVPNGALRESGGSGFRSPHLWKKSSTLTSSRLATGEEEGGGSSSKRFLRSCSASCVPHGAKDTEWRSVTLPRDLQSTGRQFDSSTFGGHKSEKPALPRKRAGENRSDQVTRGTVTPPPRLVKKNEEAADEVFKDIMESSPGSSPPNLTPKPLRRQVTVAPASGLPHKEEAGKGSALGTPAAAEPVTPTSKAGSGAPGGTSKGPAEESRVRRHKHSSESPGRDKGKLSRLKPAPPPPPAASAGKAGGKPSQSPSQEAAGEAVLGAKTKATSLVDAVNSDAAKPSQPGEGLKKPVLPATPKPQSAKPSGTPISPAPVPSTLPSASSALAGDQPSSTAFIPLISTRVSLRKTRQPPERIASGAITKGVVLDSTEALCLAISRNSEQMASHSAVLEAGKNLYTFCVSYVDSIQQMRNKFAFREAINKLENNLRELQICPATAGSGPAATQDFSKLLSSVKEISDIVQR
A general note: TR-FRET usually uses a lanthanide donor and a delayed reading to cut background.

Series [5] in a line: Solubility in fasted state simulated intestinal fluid. The series is classed as physicochemical.
Series [6] has as its target Macrophage-stimulating protein receptor (Homo sapiens, UniProt Q04912). The experiment in a line: Inhibition of recombinant RON by TR-FRET assay. The procedure, abridged:
as §1

The next series has as its target T2, Aurora kinase A (Homo sapiens, UniProt O14965).
T2 sequence (O14965 whole entry): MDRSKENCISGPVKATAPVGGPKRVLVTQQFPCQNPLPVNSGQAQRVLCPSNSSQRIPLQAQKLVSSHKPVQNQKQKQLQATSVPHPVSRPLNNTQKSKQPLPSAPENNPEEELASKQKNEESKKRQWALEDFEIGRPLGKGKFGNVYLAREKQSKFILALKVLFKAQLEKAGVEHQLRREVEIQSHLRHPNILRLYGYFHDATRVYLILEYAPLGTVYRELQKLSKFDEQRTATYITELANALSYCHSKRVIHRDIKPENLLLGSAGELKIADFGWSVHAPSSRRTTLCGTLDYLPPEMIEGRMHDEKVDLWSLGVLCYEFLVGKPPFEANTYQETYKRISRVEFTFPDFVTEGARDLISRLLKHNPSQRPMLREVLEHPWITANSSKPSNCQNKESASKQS
The experiment in a line: Inhibition of recombinant Aurora A by IMAP assay. An outline of the steps: as §2

For the next series, the system named is BXPC-3. Briefly: Cytotoxicity against human BxPC3 cells after 96 hrs by WST8 assay. Particulars: BXPC-3, 96 h.
In the next series the test system is HUVEC. Briefly: Inhibition of HGF-induced proliferation of HUVEC after 96 hrs by WST8 assay. As to conditions: Homo sapiens.
For the next series, the target named is Insulin receptor (Homo sapiens, UniProt P06213). The experiment in a line: Inhibition of recombinant InsR by TR-FRET assay.
Chain of Insulin receptor (P06213 28-758 limits assumed): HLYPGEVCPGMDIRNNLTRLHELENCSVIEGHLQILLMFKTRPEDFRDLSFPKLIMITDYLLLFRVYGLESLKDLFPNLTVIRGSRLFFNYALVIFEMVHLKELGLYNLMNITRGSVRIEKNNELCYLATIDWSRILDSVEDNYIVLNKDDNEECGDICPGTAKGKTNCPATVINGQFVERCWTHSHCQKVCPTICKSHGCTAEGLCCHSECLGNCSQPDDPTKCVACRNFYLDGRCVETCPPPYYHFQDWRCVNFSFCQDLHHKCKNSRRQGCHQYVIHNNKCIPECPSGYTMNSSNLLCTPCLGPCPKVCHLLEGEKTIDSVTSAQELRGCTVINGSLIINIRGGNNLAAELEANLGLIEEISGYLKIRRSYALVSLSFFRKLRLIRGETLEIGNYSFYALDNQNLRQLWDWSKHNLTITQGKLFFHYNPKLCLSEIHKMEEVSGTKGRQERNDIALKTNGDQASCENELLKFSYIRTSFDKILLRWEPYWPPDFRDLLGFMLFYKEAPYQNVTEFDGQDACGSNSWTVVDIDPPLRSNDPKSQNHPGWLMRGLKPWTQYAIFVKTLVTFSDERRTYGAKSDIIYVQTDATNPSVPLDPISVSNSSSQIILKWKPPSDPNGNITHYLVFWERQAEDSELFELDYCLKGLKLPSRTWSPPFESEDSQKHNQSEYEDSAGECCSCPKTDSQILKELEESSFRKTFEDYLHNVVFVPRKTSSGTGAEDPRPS
Chain of Insulin receptor (P06213 763-1382 limits assumed): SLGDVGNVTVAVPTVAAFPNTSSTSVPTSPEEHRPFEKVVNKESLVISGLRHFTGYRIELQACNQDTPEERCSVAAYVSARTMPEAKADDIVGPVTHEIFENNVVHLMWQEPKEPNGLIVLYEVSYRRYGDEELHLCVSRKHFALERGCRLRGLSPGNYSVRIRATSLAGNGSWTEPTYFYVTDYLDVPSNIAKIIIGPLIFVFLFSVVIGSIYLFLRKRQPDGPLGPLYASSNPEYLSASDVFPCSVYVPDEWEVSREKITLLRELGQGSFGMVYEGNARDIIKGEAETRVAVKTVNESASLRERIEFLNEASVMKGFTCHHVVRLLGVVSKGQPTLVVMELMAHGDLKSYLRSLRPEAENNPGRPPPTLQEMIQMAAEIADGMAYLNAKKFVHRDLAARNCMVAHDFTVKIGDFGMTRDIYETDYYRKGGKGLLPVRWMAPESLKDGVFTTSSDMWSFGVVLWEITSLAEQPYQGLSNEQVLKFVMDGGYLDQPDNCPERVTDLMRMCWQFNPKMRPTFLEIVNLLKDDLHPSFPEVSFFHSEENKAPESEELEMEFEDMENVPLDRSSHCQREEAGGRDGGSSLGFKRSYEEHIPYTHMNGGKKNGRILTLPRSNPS
A further series concerns Calu-6. Briefly: Cytotoxicity against human Calu6 cells after 96 hrs by WST8 assay. As to conditions: Calu-6, 96 h.

In brackets after ≈: the same amount, converted by molar mass.

Chain of Protein kinase C beta type (P05771 whole entry): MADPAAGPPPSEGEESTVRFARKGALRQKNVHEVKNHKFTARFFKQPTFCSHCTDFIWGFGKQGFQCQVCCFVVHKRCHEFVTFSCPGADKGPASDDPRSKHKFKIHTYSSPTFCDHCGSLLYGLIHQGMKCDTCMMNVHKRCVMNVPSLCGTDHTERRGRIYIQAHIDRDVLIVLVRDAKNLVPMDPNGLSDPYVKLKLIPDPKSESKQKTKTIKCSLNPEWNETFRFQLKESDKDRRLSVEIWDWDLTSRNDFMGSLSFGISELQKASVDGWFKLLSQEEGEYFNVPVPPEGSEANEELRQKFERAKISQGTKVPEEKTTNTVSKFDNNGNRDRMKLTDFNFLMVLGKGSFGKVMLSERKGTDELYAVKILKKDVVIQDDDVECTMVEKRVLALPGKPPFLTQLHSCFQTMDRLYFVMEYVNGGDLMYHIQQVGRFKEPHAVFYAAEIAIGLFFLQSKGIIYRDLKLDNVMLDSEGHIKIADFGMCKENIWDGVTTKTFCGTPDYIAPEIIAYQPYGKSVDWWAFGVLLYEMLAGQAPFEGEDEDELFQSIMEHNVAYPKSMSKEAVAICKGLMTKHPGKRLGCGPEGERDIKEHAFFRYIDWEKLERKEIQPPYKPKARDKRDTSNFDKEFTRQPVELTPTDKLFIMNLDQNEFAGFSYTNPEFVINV
Chain of Macrophage-stimulating protein receptor (Q04912 25-304 limits assumed): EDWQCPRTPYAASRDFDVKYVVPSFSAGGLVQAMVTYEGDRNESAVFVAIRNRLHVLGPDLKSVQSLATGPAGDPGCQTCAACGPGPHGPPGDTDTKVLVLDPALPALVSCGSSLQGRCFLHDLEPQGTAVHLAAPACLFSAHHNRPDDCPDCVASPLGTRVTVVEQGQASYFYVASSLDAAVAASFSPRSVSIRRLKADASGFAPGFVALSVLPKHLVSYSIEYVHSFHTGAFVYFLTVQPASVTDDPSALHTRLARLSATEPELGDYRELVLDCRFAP
Chain of Macrophage-stimulating protein receptor (Q04912 310-1400 limits assumed): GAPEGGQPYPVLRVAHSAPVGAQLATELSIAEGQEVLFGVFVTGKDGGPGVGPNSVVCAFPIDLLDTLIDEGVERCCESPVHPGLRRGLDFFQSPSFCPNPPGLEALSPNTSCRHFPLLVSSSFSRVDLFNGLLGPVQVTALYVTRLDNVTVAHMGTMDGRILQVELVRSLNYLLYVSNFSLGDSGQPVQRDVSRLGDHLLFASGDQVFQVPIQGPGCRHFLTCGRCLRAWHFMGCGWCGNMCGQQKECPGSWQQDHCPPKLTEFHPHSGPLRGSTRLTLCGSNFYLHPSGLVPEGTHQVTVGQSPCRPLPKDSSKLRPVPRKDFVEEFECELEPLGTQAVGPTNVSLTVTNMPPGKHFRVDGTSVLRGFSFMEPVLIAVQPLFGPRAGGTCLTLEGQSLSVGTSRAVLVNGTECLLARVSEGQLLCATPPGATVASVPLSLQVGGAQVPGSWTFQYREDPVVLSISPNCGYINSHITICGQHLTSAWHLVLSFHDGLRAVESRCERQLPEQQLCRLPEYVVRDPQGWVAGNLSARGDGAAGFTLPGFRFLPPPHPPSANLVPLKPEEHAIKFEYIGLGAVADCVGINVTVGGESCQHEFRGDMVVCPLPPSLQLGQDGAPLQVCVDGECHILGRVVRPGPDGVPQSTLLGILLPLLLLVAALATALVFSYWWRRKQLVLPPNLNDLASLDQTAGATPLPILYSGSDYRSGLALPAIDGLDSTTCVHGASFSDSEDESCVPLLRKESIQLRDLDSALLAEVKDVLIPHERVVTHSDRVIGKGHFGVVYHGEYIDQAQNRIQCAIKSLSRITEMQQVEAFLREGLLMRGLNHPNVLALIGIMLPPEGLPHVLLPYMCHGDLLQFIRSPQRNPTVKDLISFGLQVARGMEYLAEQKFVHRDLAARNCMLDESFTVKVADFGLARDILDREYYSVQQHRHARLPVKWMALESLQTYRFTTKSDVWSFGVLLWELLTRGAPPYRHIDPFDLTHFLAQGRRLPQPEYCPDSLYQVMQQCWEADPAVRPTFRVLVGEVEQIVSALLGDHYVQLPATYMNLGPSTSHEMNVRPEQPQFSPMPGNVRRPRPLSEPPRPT

For `C[C@@H](Oc1ccc2ncc(C3CC3C(N)=O)cc2c1)c1c(Cl)ccc(F)c1Cl` (some centres undefined), the IC50 (commonly the midpoint of a concentration-inhibition curve) in the series on A549 was > 1000 nM; in the series with HCT-116, > 1000 nM; in series [1] it was 15000 nM; with MKN-45, 93 nM; in series [2], > 50000 nM; in series [3], > 50000 nM. Moreover, the IC50 in [4] was > 50000 nM; in series [6] it was 230 nM; at Aurora kinase A, 22000 nM; in the series on BXPC-3, > 1000 nM; with HUVEC it was 300 nM; on Insulin receptor, > 50000 nM. In the series with Calu-6, the IC50 was > 1000 nM. Also, the solubility – broadly, the dissolved amount per volume that the medium holds – in series [5] was 345 µg/mL (≈ 823 µM).
